Measurements reported in the EternaBench riboswitch data.

System: MS2 coat protein
Assay: apparent Kd, MS2 coat protein; higher = weaker binding; RNA-MaP array; FMN 200 µM where present
Method in brief: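 In 100 mM Tris-HCl pH 7.5, 80 mM KCl, 4 mM MgCl2, BSA, DTT, yeast tRNA and Tween-20, SNAP-549-labelled MS2 coat protein was titrated from 0.7 or 1.5 nM, doubling to 3 µM, over designs transcribed by stalled E. coli RNA polymerase on Illumina sequencing-chip clusters. This was done first without ligand, then with ligand held constant. After green signal was normalised to red-channel RNA signal and control-cluster median Fmax, the apparent Kd was taken as the median of filtered per-cluster binding-curve fits.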

[1] = designed as: OFF switch for flavin mononucleotide, no ligand
[2] = ligand present: flavin mononucleotide, designed as: OFF switch for flavin mononucleotide
[3] = designed as: ON switch for flavin mononucleotide, no ligand
[4] = ligand present: flavin mononucleotide, designed as: ON switch for flavin mononucleotide

Sequence | apparent Kd [1] | apparent Kd [2] | apparent Kd [3] | apparent Kd [4]
GCCAGUUAUGUAGGAUAUGCGAGGCGAGCCUGAGCAGAAGGACAUGAGGAUCACCCAUGUAUUGCGGUUUGAGUACUGAUCGCU | 0.0381 µM | 0.215 µM |  | 
GACAUGAGGAUCACCCAUGUCCCUCCAGAAGGCUGGCGCGCGAAACCGAUCUCGGUUCCGGGCACAGAGGAUAUGGGCGGUUGG |  |  | 0.198 µM | 0.0261 µM
UAUAAGUCUCAUGUAACAUGAGGAUCACCCAUGUCAUAUUGUAGAAGGAUGAUAUUAUGUAUAUCAUAGGAUAUACUAUAAGAU | 0.0213 µM | 0.0233 µM |  | 
GACGGUGAUGUAGGAUAUACGCUGGAUAACAGCGUAGAAGGACAUGAGGAUCACCCAUGUAAAGUGUCUCUAAAUAACACCGUC | 0.0207 µM | 0.0475 µM |  | 
UUAAAUCAUGUAGGAUAUGCAUGGCGAAGCUACGCAGAAGGACAUGAGGAUCACCCAUGUUCAAGCUACCGAGUUCGGUGGCAA | 0.0233 µM | 0.148 µM |  | 
AAGUCAGCAGGAUAUGCGAUGGUGUGCUAGGUAGCUUGCCCACAUGAGGAUCACCCAUGUAGAAGGGCUGGCUA | 0.0132 µM | 0.0121 µM |  | 
GUCGGAAACGACAAACGUAGCAUACGAGAAGGCUGAUCCACGACAUGAGGAUCACCCAUGUAGUUAGAGGAUAUUGGAUGCUAC |  |  | 0.0547 µM | 0.0113 µM
GUGGUGCUAAAGAAGCACAUGAGGAUCACCCAUGUGCCGACACAGGAUAUCGACCGCGUUGGCGUCGAGAAGGGUGAGCCUACU |  |  | 0.0634 µM | 0.0344 µM
CGGCUCUCAGGAUAUACCUUGGGUGGCCAACUGUUUCGUUUACAUGAGGAUCACCCAUGUAGAAGGGAGGGCAA | 0.0538 µM | 0.033 µM |  | 
GCUGCGCGAGGAUAUGCGGUUUGUGCUUUGGCCCAUGGCGUACAUGAGGAUCACCCAUGUAGAAGGCGUGUGGG | 0.0135 µM | 0.0138 µM |  | 
CAGCGAUAGCUGAACAAUCUAUCUGAGGAUAUUCAUAUAAACAUGAGGAUCACCCAUGUAAAUUGGGAGAAGGCAGAUAGAUUG |  |  | 0.018 µM | 0.00506 µM
AGCUGGUGACAGCAUCCAUCUUAACAUGAGGAUCACCCAUGUAGAAGGCUGUACGGUUACCGUACAGAGGAUAUACAUAGAUGG | 0.00795 µM |  |  | 
ACGGAGCUAGGAUAUACAUGAGGAUCACCCAUGUAUGAUGCGGCGCCCUUUUGCGCCUGUAGAAGGAGCACCGU | 0.0159 µM | 0.0165 µM |  | 
AGUCUGAGAGGAUAUACAUGAAAAAAAAAAGUUAGAUCCCUACAUGAGGAUCACCCAUGUAGAAGGCUCUGACA | 0.0192 µM | 0.0167 µM |  | 
UCACAGUCAGGAUAUUCUGUGUAGGUUGCGCCUCAAGCACUGAAGAAGGGACAUGAGGAUCACCCAUGUUCCUC | 0.0155 µM | 0.0187 µM |  | 
CUACGCUAGGAGAAGGGCUAGAGUGUGAUAUAUUUGCCCGCGAGCACAUGAGGAUCACCCAUGUAGCAGGAUAUCCAAGCCGGU | 0.00759 µM | 0.0168 µM |  | 
CCUAGAGAAGGAUAUACAUGAGGAUCACCCAUGUUCCGGCGCACAAUUAUGCGCCAAUGUAGAAGGUCUGGGCA | 0.0236 µM | 0.0266 µM |  | 
AAUAUUAAGUAGAAGGUAGAUAUUAUUUUAUUCAUGUUUACAUGAGGAUCACCCAUGUAUAAGUCUAAGGAUAUACAUCGAUAG | 0.0149 µM | 0.00993 µM |  | 
CUUGUGUAAGGAUAUCGAGUAGAACGCUCGAGUUCUGAGCUCGAGAAGGUACAUGAGGAUCACCCAUGUUAAAA | 0.0401 µM | 0.0662 µM |  | 
UUAUUAUAUGUAGGAUAUGCGUAUUAUUGUUAUGCAGAAGGACAUGAGGAUCACCCAUGUAUAUUAUUGUUAUGUAUUAUAUAU | 0.0305 µM | 0.0693 µM |  | 
CAGUACUGAGGAUAUACAUGAGGAUCACCCAUGUGAACCAGCUAGGAAACUAGCAAAGGUAGAAGGCAGUACUG | 0.0213 µM | 0.259 µM |  | 
ACAUGAGGAUCACCCAUGUUCACAUAGGAUAUUGAUUAUAUUGGUUUAAGAAUAGUAAUUGACCUCAAGAAGGAUGCCUGAUCU |  |  | 0.0153 µM | 0.0122 µM
GUAGCAUUCUGAGGAUAUUCAUACCGGAAACGGACAUGAGGAUCACCCAUGUGGCGAAAGCCUUGGAAGAAGGCAGUAUGCUAC |  |  | 0.00427 µM | 0.00356 µM
CAAUUCUGAGGAUAUCGAUUUUUGUACAUGAGGAUCACCCAUGUCCUUUUUAUUUAAUCCCGAGAAGGCAGUGUAU | 0.0233 µM | 0.0261 µM |  | 
AGGUGGUGUGGAAAGGAUAUACGGUUGAGGACAUGAGGAUCACCCAUGUGGUAGAGGACGUGAGUGUAGAAGGUUCGGGAUUGGU |  |  | 0.0749 µM | 0.0521 µM
GUCAGCUCGUGAGGAUAUACAACACUGCUUCGGCACUGUAUUAAGAUCACAUGAGGAUCACCCAUGUAGAAGGCACGAGCUGAU | 0.00862 µM | 0.104 µM |  | 
ACAAAUGGAGGAUAUACAUGAGGAUCACCCAUGUAUAUCCUACAUGUGUGAUAAUCAUGUAGAAGGCCAUUUGA | 0.014 µM | 0.0123 µM |  | 
GCAGCUAUUAUUAUACAUGAGGAUCACCCAUGUUACAUGUGUAAGGAUAUUGAUGUUUAUAUAAUCAAGAAGGUACGAAGCUGC |  |  | 0.0116 µM | 0.00715 µM

Sequence | apparent Kd [1] | apparent Kd [2] | apparent Kd [3] | apparent Kd [4]
AUCAACCAGGCAGGAUAUCAAUGUGGCCUCAUCGUACACCCUCGCAACAUGAGGAUCACCCAUGUUGAGAAGGGCCAAUUAAGA | 0.0101 µM | 0.00602 µM |  | 
ACAUGAGGAUCACCCAUGUUCACAUAGGAUAUUGAUUAUAUUGGUUUUUGAAUAGUAAUUAACCUCAAGAAGGAUGCCUGAUCU |  |  | 0.0116 µM | 0.00934 µM
GGUACCUUCACAGGAUAUGCUAUCCUUUGGGUAGCAGAAGGGUGAUACAUGAGGAUCACCCAUGUGGUGCCAGGGCGUGAGCCC |  |  | 1.09 µM | 0.305 µM
ACAGCGUGAGGAUAUACAUGAGGAUCACCCAUGUGUGGCAGGUUAUCCUGUCAUAAGUGUAGAAGGCACGCUGU | 0.0444 µM | 0.0939 µM |  | 
CUCAUGUCAGGAUAUCAGUAGUAAAAAAAAAAAAUUACUACUGAGAAGGGACAUGAGGAUCACCCAUGUCACUU | 0.0271 µM | 0.0287 µM |  | 
AAUAAUUAGUAAGGAUAUACUAGUGAUUAGCUUGUAGAAGGUACAGUCUUAUGUAUAACAAAUUAACAUGAGGAUCACCCAUGU |  |  | 0.0088 µM | 0.0081 µM
GCCAUCGCAUGAGGAUAUGGCACCGUUUCGGUGCCAGAAGGCAUGUCAAAUGACAUGAGGAUCACCCAUGUAGUUAAGGUGGCA |  |  | 0.225 µM | 0.0149 µM
CACAGGGAUUCAGGAUAUAUUAGCCGAGGCCGCGUAGAAGGGAAAUCCUGACAUGAGGAUCACCCAUGUUGACCCGCCUUCCAU |  |  | 0.0528 µM | 0.0625 µM
GCGUACAUAUCAGGAUAUCAUUGUAUUGUUUUACUCAGUGUAUACAUGAGGAUCACCCAUGUUCUUGAGAAGGGAUUACUACGC | 0.0151 µM | 0.0141 µM |  | 
GGUCCAAUAUGAGGAUAUAGCAUCGUAUAGAUGCUAGAAGGCGUGUCGGUAGACAUGAGGAUCACCCAUGUAUUACAAUGGACC |  |  | 0.114 µM | 0.032 µM
AAUUUAAGAUGAGGAUAUUGACAUGAGGAUCACCCAUGUAUUUGGGAAUGUUUACUGAAUUCUUACAAGAAGGUAUACGAACUU | 0.185 µM | 0.138 µM |  | 
GGUCGUCACAUUAACAUGAGGAUCACCCAUGUCUCUUGACAUGAGGAUAUGGAUCCUAAUUGGAUCCAGAAGGCAUGGACGACC |  |  | 1.03 µM | 0.0965 µM
GCGCAUUUAAGAUUUAUAUAAUUUUCAGAAGGUGAAUAGUCGACAUGAGGAUCACCCAUGUAAUUCAAGGAUAUGAUUUAGCGC |  |  | 0.0596 µM | 0.0101 µM
UAUUAAUGCAAGGAUAUGCUAUUAAUUUUUUUUGCAGAAGGUGCAACAUGAGGAUCACCCAUGUUUGAGGGUAU | 0.0668 µM | 0.0678 µM |  | 
UUUAUAUAGUAAGGAUAUGUAUUAUUUCUAUCAACAGAAGGUACUGACAUGAGGAUCACCCAUGUUUUAGUGUGGGCAUGUAGU | 0.261 µM | 0.381 µM |  | 
AAAAAGUCAGGAUAUCCAAAAAAAAAAAAAAAAAAAAAAAAGGAGAAGGGACAUGAGGAUCACCCAUGUAAAAA | 0.0779 µM | 0.0853 µM |  | 
GGAUGACAAAGUCAUCCAAAUCGAACAUGAGGAUCACCCAUGUAGGAUAUGCUUCUCAAAGAGAAGCAGAAGGACAUGUGCUUU | 0.0378 µM | 0.228 µM |  | 
UAAAGUUAAGGAGGAUAUUACAUGAGGAUCACCCAUGUAAUGGGCUCGGUGUAAGAAGGCCUUGAGUCGAAGUUUCGGAUGAGG | 0.00955 µM | 0.0214 µM |  | 
ACAUGUAAUACAGGAUAUGUUAUACAUUAAUCAAUCAGUUAUUAUGAUUAUACAGAAGGGUAUACAUGAGGAUCACCCAUGUUA | 0.0197 µM | 0.0262 µM |  | 
GCCUGUGAAGGAUAUACAUGAGGAUCACCCAUGUGGCGGGCAUACCCGCCGAGACCGUGUAGAAGGUCAUAGUA | 0.0675 µM | 0.0576 µM |  | 
AACAGGACAGGAUAUACAUGAGGAUCACCCAUGUAGGAAUUAAGCAGCGUACCACACAGUAGAAGGGUCAUGGA | 0.0355 µM | 0.0346 µM |  | 
AUUUUUAAGGUAGGAUAUAGUAUAAUGAUUUAAUUAGAAGGAUCUCACAUGAGGAUCACCCAUGUAAUAGGAUUACCCAUGUAU | 0.0278 µM | 0.0227 µM |  | 
CGGCGCUGUCGAGAGGAUAUGCGGUGAUGGACAUGAGGAUCACCCAUGUUAGCGAUAGCAUCACGGUAGAAGGCUCUACGGCUGC |  |  | 0.012 µM | 0.0113 µM
GCCAGUUAUGUAGGAUAUGCGAGGCGAGCCUGAGCAGAAGGACAUGAGGAUCACCCAUGUAUUGCGGUUUAUGUUCAGAUCGCU | 0.0159 µM | 0.0182 µM |  | 
AGCUACGUUUCGUAGCAGUGUCAUCGAGAAGGCCUCAUUACAUGAGGAUCACCCAUGUAAGCAUGGGAGGAUAUCGAUGAUACA |  |  | 0.0365 µM | 0.0156 µM
AAUAACAGAGGAUAUACUAUUUUAUGUGUUUGUUGUUUUAAACAUGAGGAUCACCCAUGUAGAAGGCUGAUUGA | 0.0382 µM | 0.0454 µM |  | 
AGGCGAGUAGGAUAUGCGUAUUUACGGGAAAGCUGGAUGAUACAUGAGGAUCACCCAUGUAGAAGGGCUCUGAA | 0.0192 µM | 0.0154 µM |  | 
